Reference: ChEMBL document CHEMBL1131450, “Synthesis and antitumor evaluation of 2,5-disubstituted-indazolo[4, 3-gh]isoquinolin-6(2H)-ones (9-aza-anthrapyrazoles)” (J Med Chem, 1998)
In brackets after ≈: the same amount, converted by molar mass.

Experiments:
[1] = tested on: MX1; assay: In vivo antitumor activity was measured on MX-1 human mammary carcinoma cells. TWI%=tumor weight inhibition. Optimal dose 24 mg/kg/day.; assay type: functional
[2] = tested on: LoVo; assay: In vitro cytotoxicity on human colon adenocarcinoma (LoVo ) tumor cell line.; assay type: functional, cell-based
[3] = tested on: LoVo; assay: Resistance index measured as the ratio of IC50 of LoVo/Dx cell line to that of LoVo cell line.; assay type: functional, Homo sapiens
[4] = tested on: P388; assay type: functional, Mus musculus
[5] = tested on: LoVo/Dx (Homo sapiens); assay: cells
[6] = tested on: P388; assay: In vivo antitumor activity was measured on systemic P388 murine leukemia cells. Maximum tested dose 40 mg/kg/day.; assay type: functional, Mus musculus
Outline: (§1)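 CD2F1 male mice given 10⁶ P388 leukemia cells iv (day 0); drug given iv on days 1, 4 and 7. Survival expressed as T/C% = median survival time of treated / median survival of controls × 100, reported at optimal dose (mg/kg/day) or maximum tested dose.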

[7] = tested on: MX1; assay: In vivo antitumor activity was measured on MX-1 human mammary carcinoma cells. TWI%=tumor weight inhibition. Maximum tested dose 90 mg/kg/day.; assay type: functional
[8] = tested on: MX1; assay: In vivo antitumor activity was measured on MX-1 human mammary carcinoma cells. TWI%=tumor weight inhibition. Optimal dose 9 mg/kg/day.; assay type: functional
[9] = tested on: P388; assay: In vivo antitumor activity was measured on systemic P388 murine leukemia cells. Optimal dose 4 mg/kg/day.; assay type: functional, Mus musculus; outline: as §1
[10] = tested on: MX1; assay: In vivo antitumor activity was measured on MX-1 human mammary carcinoma cells. TWI%=tumor weight inhibition. Optimal dose 130 mg/kg/day.; assay type: functional
[11] = tested on: P388; assay: In vivo antitumor activity was measured on systemic P388 murine leukemia cells. Optimal dose 120 mg/kg/day.; assay type: functional, Mus musculus; outline: as §1
[12] = tested on: P388; assay: In vivo antitumor activity was measured on systemic P388 murine leukemia cells. Optimal dose 13 mg/kg/day.; assay type: functional, Mus musculus; outline: as §1
[13] = tested on: MX1; assay: In vivo antitumor activity was measured on MX-1 human mammary carcinoma cells. TWI%=tumor weight inhibition. Optimal dose 1.3 mg/kg/day.; assay type: functional
[14] = tested on: P388; assay: In vivo antitumor activity was measured on systemic P388 murine leukemia cells. Toxic deaths observed at dose 18 mg/kg/day.; assay type: functional, Mus musculus
[15] = tested on: MX1; assay: In vivo antitumor activity was measured on MX-1 human mammary carcinoma cells. TWI%=tumor weight inhibition. Optimal dose 8 mg/kg/day.; assay type: functional
[16] = tested on: P388; assay: In vivo antitumor activity was measured on systemic P388 murine leukemia cells. Maximum tested dose 3 mg/kg/day.; assay type: functional, Mus musculus; outline: as §1
[17] = tested on: MX1; assay: In vivo antitumor activity was measured on MX-1 human mammary carcinoma cells. TWI%=tumor weight inhibition. Optimal dose 27 mg/kg/day.; assay type: functional
[18] = tested on: P388; assay: In vivo antitumor activity was measured on systemic P388 murine leukemia cells. Optimal dose 24 mg/kg/day.; assay type: functional, Mus musculus; outline: as §1
[19] = tested on: MX1; assay: In vivo antitumor activity was measured on MX-1 human mammary carcinoma cells. TWI%=tumor weight inhibition. Optimal dose 60 mg/kg/day.; assay type: functional
[20] = tested on: P388; assay: In vivo antitumor activity was measured on systemic P388 murine leukemia cells. Optimal dose 1.5 mg/kg/day.; assay type: functional, Mus musculus; outline: as §1
[21] = tested on: MX1; assay: In vivo antitumor activity was measured on MX-1 human mammary carcinoma cells. TWI%=tumor weight inhibition. Optimal dose 18 mg/kg/day.; assay type: functional
[22] = tested on: P388; assay: In vivo antitumor activity was measured on systemic P388 murine leukemia cells. Maximum tested dose 18 mg/kg/day.; assay type: functional, Mus musculus; outline: as §1
[23] = tested on: MX1; assay: In vivo antitumor activity was measured on MX-1 human mammary carcinoma cells. TWI%=tumor weight inhibition. Optimal dose 40 mg/kg/day.; assay type: functional
[24] = tested on: MX1; assay: In vivo antitumor activity was measured on MX-1 human mammary carcinoma cells. TWI%=tumor weight inhibition. Optimal dose 120 mg/kg/day.; assay type: functional
[25] = tested on: P388; assay: In vivo antitumor activity was measured on systemic P388 murine leukemia cells. Optimal dose 7.5 mg/kg/day.; assay type: functional, Mus musculus; outline: as §1
[26] = tested on: MX1; assay: In vivo antitumor activity was measured on MX-1 human mammary carcinoma cells. TWI%=tumor weight inhibition. Optimal dose 13 mg/kg/day.; assay type: functional
[27] = tested on: MX1; assay: Antitumor activity was measured on MX-1 human mammary carcinoma cells. TWI%=tumor weight inhibition. Optimal dose at 40 mg/kg/day; assay type: functional
[28] = tested on: P388; assay: In vivo antitumor activity was measured on systemic P388 murine leukemia cells. Optimal dose at 40 mg/kg/day; assay type: functional, Mus musculus; outline: as §1
[29] = tested on: P388; assay: In vivo antitumor activity was measured on systemic P388 murine leukemia cells. Maximum tested dose 20 mg/kg/day.; assay type: functional, Mus musculus; outline: as §1

| IC50 [5] [µg/mL] | Structure (SMILES) | IC50 [2] [µg/mL] | RI [3] | other results |
| --- | --- | --- | --- | --- |
| 2.13 (≈ 5.43 µM) | CN(C)CCCNc1ccc2c3c(nn2CCN(C)C)-c2cnccc2C(=O)c13 | 0.33 (≈ 0.841 µM) | 6.4 | T/C [6]: 138%; TWI [7]: 141% |
| 3.78 (≈ 10.4 µM) | CNCCNc1ccc2c3c(nn2CCN(C)C)-c2cnccc2C(=O)c13 | 0.03 (≈ 0.0823 µM) | 126 | T/C [12]: 262%; TWI [13]: 68% |
| > 100 | NCCn1nc2c3c(c(NCCNCCO)ccc31)C(=O)c1ccncc1-2 | 1.63 (≈ 4.45 µM) | >61 | TWI [17]: 62%; T/C [18]: 194% |
| 3.14 (≈ 8.96 µM) | CNCCNc1ccc2c3c(nn2CCNC)-c2cnccc2C(=O)c13 | 0.04 (≈ 0.114 µM) | 78 | T/C [20]: 167% |
| 13.6 (≈ 38.7 µM) | CN(C)CCn1nc2c3c(c(NCCO)ccc31)C(=O)c1ccncc1-2 | 0.32 (≈ 0.911 µM) | 42.5 | T/C ([6]; in the assay text read “Maximum tested dose 12 mg/kg/day” for “Maximum tested dose 40 mg/kg/day”): 167%; TWI [23]: 97% |
| 15.4 (≈ 47.8 µM) | NCCNc1ccc2c3c(nn2CCN)-c2cnccc2C(=O)c13 | 0.86 (≈ 2.67 µM) | 18 | T/C [25]: 194%; TWI [26]: 70% |
| > 100 | CN(C)CCn1nc2c3c(c(NCCNS(C)(=O)=O)ccc31)C(=O)c1ccncc1-2 | 4.1 (≈ 9.57 µM) | >24 | T/C [29]: 111%; TWI [19]: 90% |

The remaining lines, values behind:

| Structure (SMILES) | IC50 [5] [µg/mL] | IC50 [2] [µg/mL] | RI [3] | other results |
| --- | --- | --- | --- | --- |
| CN(C)CCCn1nc2c3c(c(NCCN(C)C)ccc31)C(=O)c1ccncc1-2 | 2 (≈ 5.1 µM) | 0.24 (≈ 0.611 µM) | 8.3 | TWI [1]: 55%; T/C [4]: 270% |
| CCN(CC)CCNc1ccc2c3c(nn2CCN(C)C)-c2cnccc2C(=O)c13 | 0.83 (≈ 2.04 µM) | 0.37 (≈ 0.91 µM) | 2.2 | TWI [8]: 35%; T/C [9]: 175% |
| O=C1c2ccncc2-c2nn(CCNCCO)c3ccc(NCCN(CCO)CCO)c1c23 | > 100 | > 100 | – | TWI [10]: 45%; T/C [11]: 111% |
| CN(C)CCn1nc2c3c(c(NCCCN)ccc31)C(=O)c1ccncc1-2 | 12.5 (≈ 34.3 µM) | 1.65 (≈ 4.53 µM) | 7.6 | T/C [14]: 125%; TWI [15]: 73% |
| CN(C)CCn1nc2c3c(c(NCCN4CCCCC4)ccc31)C(=O)c1ccncc1-2 | 0.39 (≈ 0.932 µM) | 0.35 (≈ 0.836 µM) | 1.1 | T/C [16]: 113%; TWI [1]: 6% |
| CN(C)CCNCCNc1ccc2c3c(nn2CCN(C)C)-c2cnccc2C(=O)c13 | > 100 | 3.2 (≈ 7.59 µM) | >31 | T/C [6]: 133%; TWI [19]: 25% |
| CN(C)CCn1nc2c3c(c(NCCN4CCNCC4)ccc31)C(=O)c1ccncc1-2 | > 100 | 4.83 (≈ 11.5 µM) | 21 | TWI [21]: 14%; T/C [22]: 113% |
| CN(C)CCn1nc2c3c(c(NCCn4ccnc4)ccc31)C(=O)c1ccncc1-2 | > 100 | 1.1 (≈ 2.74 µM) | >91 | TWI [24]: 70%; T/C [6]: 150% |
| O=C1c2ccncc2-c2nn(CCNCCO)c3ccc(NCCNCCO)c1c23 | > 100 | 4.5 (≈ 11 µM) | >22 | TWI [27]: 89%; T/C [28]: 165% |
